The text below walks through data of ChEMBL document CHEMBL1126129, “Flavones. 3. Synthesis, biological activities, and conformational analysis of isoflavone derivatives and related compounds” (1992).

In experiment [1] the test system is Rattus norvegicus. The experiment can be described thus: Antihypertensive activity was measured as decrease in systolic blood pressure in spontaneously hypertensive rats at 75 mg/kg, po 5 hours after dosing. Format: functional, Artery. Put shortly: (§1)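 Male spontaneously hypertensive rats (Wistar-Kyoto strain), five per dose group. Systolic arterial pressure measured by indirect tail cuff. Dosing was 75 mg/kg po, or 30 mg/kg iv for one analog. Percentage fall in systolic pressure recorded at stated hours after dosing. Significance vs control at p < 0.05; non-significant falls flagged.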

Experiment [2] has as its system Rattus norvegicus. Kind of experiment: In vivo inhibition of carrageenan-induced paw oedema in rats following 50 mg/kg administration. Format: functional. Put shortly:
(§2)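 Male Sprague-Dawley rats, housed 1 week, 160-200 g at test, groups of six. Dosed orally in 0.5% aqueous methocel 2 h before carrageenan challenge; controls got vehicle. Paw volume measured by mercury plethysmometer immediately and 3 h later. % inhibition = (Δcontrol − Δtest)/Δcontrol × 100, compared with control by analysis of variance. Usually one experiment per compound.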
For orientation: In the carrageenan paw model, swelling and tenderness develop within hours.

Experiment [3] has as its system Rattus norvegicus. The experiment can be described thus: Antihypertensive activity was measured as decrease in systolic blood pressure in spontaneously hypertensive rats at 75 mg/kg, po 24 hours after dosing; NS denotes not significant. Format: functional, organism-based. Details: dose 75 mg/kg. To be noted: Artery. An outline of the steps: as §1
The subject of experiment [4] is Rattus norvegicus. Kind of experiment: Antihypertensive activity was measured as decrease in systolic blood pressure in spontaneously hypertensive rats at 75 mg/kg, po 7.5 hours after dosing; NS denotes not significant. Format: functional, organism-based. The note with it: Artery. Set-up: dose 75 mg/kg. Put shortly:
as §1

Experiment [5] deals with Rattus norvegicus. The experiment can be described thus: Antihypertensive activity was measured as decrease in systolic blood pressure in spontaneously hypertensive rats at 75 mg/kg, po 2 hours after dosing; NS denotes not significant. Set-up: dose 75 mg/kg. The format is functional, organism-based. The note with it: Artery. An outline of the steps: as §1
The test system of experiment [6] is Rattus norvegicus. Kind of experiment: Antihypertensive activity was measured as decrease in systolic blood pressure in spontaneously hypertensive rats at 75 mg/kg, po 5 hours after dosing; NS denotes not significant. Format: functional, organism-based. Set-up: dose 75 mg/kg. The note with it: Artery. An outline of the steps:
as §1

In experiment [7] the test system is Rattus norvegicus. The experiment can be described thus: Antihypertensive activity was measured as decrease in systolic blood pressure in spontaneously hypertensive rats at 75 mg/kg, po 2 hours after dosing. Format: functional, Artery. An outline of the steps:
as §1

Experiment [8] deals with Rattus norvegicus. Kind of experiment: Antihypertensive activity was measured as decrease in systolic blood pressure in spontaneously hypertensive rats at 75 mg/kg, po 24 hours after dosing. The format is functional, Artery. An outline of the steps: as §1
Experiment [9] deals with Rattus norvegicus. The experiment can be described thus: Antihypertensive activity was measured as decrease in systolic blood pressure in spontaneously hypertensive rats at 75 mg/kg, po 7.5 hours after dosing. Format: functional, Artery. An outline of the steps:
as §1

Experiment [10] relates to Rattus norvegicus. Kind of experiment: Antihypertensive activity was measured as decrease in systolic blood pressure in spontaneously hypertensive rats at 30 mg/kg, iv 2 hours after dosing; NS denotes not significant. The format is functional, organism-based. Details: dose 30 mg/kg. To be noted: Artery. Put shortly: as §1
Experiment [11] deals with Rattus norvegicus. The experiment can be described thus: Antiinflammatory activity was measured as inhibition of carrageenan-induced paw edema in male rats at 25 mg/kg dose. Format: functional. An outline of the steps: as §2
Experiment [12] deals with Rattus norvegicus. Kind of experiment: Antiinflammatory activity was measured as inhibition of carrageenan-induced paw edema in male rats at 4 mg/kg dose. The format is functional. Put shortly: as §2
Experiment [13] relates to Rattus norvegicus. Kind of experiment: Antiinflammatory activity was measured as %inhibition of carrageenan-induced paw edema in male rats at 50 mg/kg dose. The format is functional. Put shortly:
as §2

Experiment [14] concerns Rattus norvegicus. Kind of experiment: Antiinflammatory activity was measured as %inhibition of carrageenan-induced paw edema in male rats at 25 mg/kg dose. Format: functional. An outline of the steps: as §2

Active and inactive are the calls of the source. No cut-off for these calls is given here.

`Clc1cccc(Cl)c1NC1=NCCN1` [CLONIDINE]: the “Decrease in SBP” value in the experiment on Rattus norvegicus [1] stood at 15%.

The term inhibition in vivo denotes the change of the read-out against control, counted positive when it falls. For `COc1c(-c2ccccc2)oc2cc(OCCCNC(C)C)ccc2c1=O`, in the experiment with Rattus norvegicus [2], the inhibition in vivo at 50 mg/kg was -2%.

Consider `O=c1cc(-c2ccccc2)oc2cc(OCCCNC3CCCC3)ccc12`, for which the inhibition in vivo at 50 mg/kg in the experiment with Rattus norvegicus [2] was found to be 21%.

For the compound `CCCCCNCCCOc1ccc2c(=O)cc(-c3ccccc3)oc2c1`, the inhibition in vivo at 50 mg/kg in the experiment on Rattus norvegicus [2] was -9%.

With `CC(C)NCC(O)COc1ccc2c(=O)c(-c3ccccc3)c(C3CCCCC3)oc2c1` (stereo not drawn), the “Decrease in SBP” value with Rattus norvegicus [3], with Rattus norvegicus [4], in the experiment on Rattus norvegicus [5] and in the experiment on Rattus norvegicus [6] was “inactive” throughout. Besides, the inhibition in vivo at 50 mg/kg in the experiment on Rattus norvegicus [2] came out at 24%.

In the case of `CC(C)NCC(O)COc1ccc2c(=O)c(-c3ccccc3)c(C(C)C)oc2c1` (stereo not drawn), in the experiment with Rattus norvegicus [2], the inhibition in vivo at 50 mg/kg stood at 28%. The “Decrease in SBP” value was determined as 18% with Rattus norvegicus [7], 15% in the experiment on Rattus norvegicus [8], 20% in the experiment with Rattus norvegicus [1] and 25% in the experiment on Rattus norvegicus [9].

Regarding `CC(C)NCC(O)COc1ccc2c(=O)c(-c3ccccc3)c(Cc3ccccc3)oc2c1` (stereo not drawn), the “Decrease in SBP” value with Rattus norvegicus [3], in the experiment on Rattus norvegicus [4], in the experiment with Rattus norvegicus [5] and in the experiment on Rattus norvegicus [6] was “inactive” in each case. The inhibition in vivo at 50 mg/kg in the experiment on Rattus norvegicus [2] is -3.4%.

In the case of `Cc1oc2cc(OCC(O)C[N+](C)(C)C(C)C)ccc2c(=O)c1-c1ccccc1.[I-]` (stereo not drawn), the “Decrease in SBP” value in the experiment with Rattus norvegicus [3], in the experiment on Rattus norvegicus [5] and in the experiment with Rattus norvegicus [6] was “inactive” in each case. Also, the inhibition in vivo at 50 mg/kg in the experiment on Rattus norvegicus [2] amounted to 36%. Further, the “Decrease in SBP” value in the experiment with Rattus norvegicus [9] was 0.1%.

As for `Cc1oc2cc(OCC(O)CN(C)C(C)C)ccc2c(=O)c1-c1ccccc1` (stereo not drawn), the “Decrease in SBP” value in the experiment on Rattus norvegicus [3], in the experiment on Rattus norvegicus [4], in the experiment on Rattus norvegicus [5] and with Rattus norvegicus [6] was “inactive” throughout. Further, the inhibition in vivo at 50 mg/kg in the experiment with Rattus norvegicus [2] is 19%.

Consider `CCCNCCCOc1ccc2c(=O)cc(-c3ccccc3)oc2c1`, for which the inhibition in vivo at 50 mg/kg with Rattus norvegicus [2] came out at 18%.

Turning to `CC(C)(C)NCCCOc1ccc2c(=O)cc(-c3ccccc3)oc2c1`, the inhibition in vivo at 50 mg/kg in the experiment with Rattus norvegicus [2] is 34%.

In the case of `CN(C)CCCOc1ccc2c(=O)cc(-c3ccccc3)oc2c1`, the inhibition in vivo at 50 mg/kg in the experiment with Rattus norvegicus [2] worked out at 13%.

On to `CC(C)NCC(O)COc1ccc2c(=O)c(-c3ccccc3)c(-c3ccco3)oc2c1` (stereo not drawn), for which the “Decrease in SBP” value with Rattus norvegicus [3], with Rattus norvegicus [5] and in the experiment on Rattus norvegicus [6] was “inactive” each time. The inhibition in vivo at 50 mg/kg in the experiment on Rattus norvegicus [2] amounted to 19%. Further, the “Decrease in SBP” value in the experiment with Rattus norvegicus [9] is recorded as 15%.

As for `CCCNCC(O)COc1cccc2c(=O)c(-c3ccccc3)coc12` (stereo not drawn), the “Decrease in SBP” value with Rattus norvegicus [10] is “inactive”.

`O=c1c(-c2ccccc2)coc2cc(OCC(O)CNC3CCCCCCC3)ccc12` (stereo not drawn): the “Decrease in SBP” value in the experiment on Rattus norvegicus [3], in the experiment with Rattus norvegicus [4], in the experiment with Rattus norvegicus [5] and with Rattus norvegicus [6] was “inactive” throughout. For the same compound, the inhibition in vivo at 50 mg/kg in the experiment on Rattus norvegicus [2] stood at 21%. Besides, in the experiment on Rattus norvegicus [11], the inhibition in vivo at 25 mg/kg is 41%.

As usually defined, the Inhibition is how much of the control response was suppressed. Take `COc1ccc2c(c1)c(CC(=O)O)c(C)n2C(=O)c1ccc(Cl)cc1` [INDOMETHACIN]: in the experiment with Rattus norvegicus [12], the Inhibition was 44.6%.

For the compound `CC(C)NCC(O)COc1ccc2c(=O)c(-c3ccccc3)c(-c3ccccc3)oc2c1` (stereo not drawn), the “Decrease in SBP” value is recorded as 15% in the experiment with Rattus norvegicus [7], 34% in the experiment with Rattus norvegicus [8], 23% with Rattus norvegicus [1] and 30% with Rattus norvegicus [9]. In the experiment on Rattus norvegicus [13], the inhibition in vivo at 50 mg/kg was determined as 24.6%. For the same compound, the inhibition in vivo at 25 mg/kg in the experiment with Rattus norvegicus [14] was 32%.

Consider `CC(C)NCCCOc1ccc2c(=O)cc(-c3ccccc3)oc2c1`, for which the inhibition in vivo at 50 mg/kg in the experiment on Rattus norvegicus [2] worked out at 41%.

As to `Cc1oc2cc(OCC(O)CNC(C)C)ccc2c(=O)c1-c1ccccc1` (stereo not drawn), the inhibition in vivo at 50 mg/kg with Rattus norvegicus [2] stood at 19%. The “Decrease in SBP” value came to 17% with Rattus norvegicus [8], 12% in the experiment on Rattus norvegicus [1] and 19% in the experiment on Rattus norvegicus [9]. In addition, the “Decrease in SBP” value in the experiment on Rattus norvegicus [5] is “inactive”.

In the case of `CC(C)NCC(O)COc1ccc2c(=O)cc(-c3ccccc3)oc2c1` (stereo not drawn), the “Decrease in SBP” value with Rattus norvegicus [7] is on record as 12%; with Rattus norvegicus [8] it was 16%; in the experiment with Rattus norvegicus [1], 18%; in the experiment on Rattus norvegicus [9], 23%. For the same compound, the inhibition in vivo at 50 mg/kg in the experiment on Rattus norvegicus [13] was 14.5%.

`O=c1cc(-c2ccccc2)oc2cc(OCCCNC3CCCCCCC3)ccc12`: in the experiment on Rattus norvegicus [2], the inhibition in vivo at 50 mg/kg was 26%.

As for `CC(C)NCC(O)COc1ccc2c(=O)c(-c3ccccc3)coc2c1` (stereo not drawn), the inhibition in vivo at 50 mg/kg with Rattus norvegicus [2] was 33%. Besides, the “Decrease in SBP” value was 21% with Rattus norvegicus [8], 11% in the experiment on Rattus norvegicus [1] and 14% in the experiment on Rattus norvegicus [9]. Besides, the “Decrease in SBP” value in the experiment on Rattus norvegicus [5] is “inactive”.

For `CC(C)NCC(O)COc1ccc2c(=O)c(-c3ccccc3)c(C(F)(F)F)oc2c1` (stereo not drawn), in the experiment on Rattus norvegicus [2], the inhibition in vivo at 50 mg/kg is 28%. Further, the “Decrease in SBP” value with Rattus norvegicus [8] is 20%; in the experiment on Rattus norvegicus [1], 16%; with Rattus norvegicus [9], 16%. Also, in the experiment on Rattus norvegicus [5], the “Decrease in SBP” value was “inactive”.

Turning to `CCCNCC(O)COc1ccc2c(=O)c(-c3ccccc3)c(C(F)(F)F)oc2c1` (stereo not drawn), the inhibition in vivo at 50 mg/kg with Rattus norvegicus [2] turned out to be 22%. Besides, the figures for the “Decrease in SBP” value in the experiment with Rattus norvegicus [8], in the experiment with Rattus norvegicus [1] and in the experiment on Rattus norvegicus [9] were 17%, 11% and 12%, respectively. In the experiment with Rattus norvegicus [5], the “Decrease in SBP” value was “inactive”.
